This is a sample that favours compounds with a hit; in the whole collection about 2.7% have one here.
NTR1 ag: activates human neurotensin receptor 1; P30989; NTR1-U2OS beta-arrestin-GFP spot imaging, agonist mode; activation, % at 20 µM; 330,000 tested, 0.17% active; AID 493036;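 active means activation at or above 40% of the spot to cytoplasm intensity ratio, with at least 20 cells analyzed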;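 further: 0% = DMSO without peptide and 100% = 100 nM NTR1 peptide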
MC4R antagonist: blocks human MC4R cAMP signaling | P32245 | MC4R-expressing cells, MTII-stimulated cAMP, LANCE TR-FRET | inhibition, % at 6.5 µM | 360,000 tested, 0.48% active | AID 540295;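 active means inhibition above its plate's cutoff, the mean of tested wells on that plate plus 3 SD, cut at about 29% in these data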;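 further: 0% = Melanotan II alone and 100% = Melanotan II plus saturating MCL0020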
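Assay system: human MC4R-expressing U2OS cells; reagent: Melanotan II stimulation of cells; dosing: 6.5 µM single dose; timing: compound 30 min, challenge 1 h, detection 1 h; signal: TR-FRET cAMP assay; replicates: one well per compound, no replicates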
Hep lipid drop: modulators of hepatic lipid droplet formation. 240,000 tested, 0.4% active. inhibition, % at 6.5 µM. AID 1656. AML12 mouse hepatocytes, oleate lipid droplets, BODIPY imaging;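 active means lipid droplet intensity inhibited by at least 50%, with more than 500 cells counted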
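material = mouse AML12 hepatocyte cell line, fixed after treatment | also added = 100 µM oleic acid challenge | doses = compound at 6.5 µM only | schedule = overnight exposure | technique = Image-based BODIPY and DAPI two-channel analysis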
PREPL inhibitor: inhibitors of human prolyl oligopeptidase-like enzyme PREPL; Q4J6C6; recombinant PREPL, fluorescence polarization activity-based probe; inhibition, % at 5.96 µM; 320,000 tested, 0.68% active; AID 2751; in the data active means inhibition above about 43%;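 further: 0% = enzyme with DMSO and 100% = wells lacking enzyme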
MC4R ag barr: agonists of human melanocortin 4 receptor (MC4R) beta-arrestin. 360,000 tested, 0.98% active. U2OS MC4R beta-arrestin complementation, luminescence; percent of melanotan II response, DMSO zero. activation, % at 8.9 µM. P32245. AID 540308;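 active means activation above a per-plate cutoff, the mean activation of sample wells on that plate plus 3 SD, cut at about 8% in these data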
HTR2A ag: activates the mouse 5-HT2A serotonin receptor | AID 624169 | activation, % at 7.6 µM | CHO-K1 mHTR2A beta-arrestin complementation, luminescence; percent of 30 µM serotonin response | 360,000 tested, 0.66% active;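 active means activation above a run cutoff, the mean activation of all tested compounds plus 3 SD, cut at about 14% in these data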;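 further: 0% = plate median of compound wells and 100% = 30 µM serotonin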
Target sequence (P35363 whole entry, looked up): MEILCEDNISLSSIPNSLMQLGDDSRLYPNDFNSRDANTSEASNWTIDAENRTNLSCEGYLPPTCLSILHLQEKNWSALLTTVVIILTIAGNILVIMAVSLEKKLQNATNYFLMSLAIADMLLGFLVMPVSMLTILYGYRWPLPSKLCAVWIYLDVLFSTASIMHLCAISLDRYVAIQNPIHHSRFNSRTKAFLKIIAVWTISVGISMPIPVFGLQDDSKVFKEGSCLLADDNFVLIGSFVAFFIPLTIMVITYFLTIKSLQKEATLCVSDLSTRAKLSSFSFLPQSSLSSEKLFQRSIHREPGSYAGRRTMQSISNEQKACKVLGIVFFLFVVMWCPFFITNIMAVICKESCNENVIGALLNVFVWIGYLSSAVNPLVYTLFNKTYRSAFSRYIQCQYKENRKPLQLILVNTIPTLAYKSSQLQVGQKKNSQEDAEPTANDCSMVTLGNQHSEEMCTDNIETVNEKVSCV
Numbers without * were called inactive; x = no result given.

SMILES | NTR1 ag | MC4R antagonist | Hep lipid drop | PREPL inhibitor | MC4R ag barr | HTR2A ag
COc1cc(CNCc2ccccn2)ccc1OCc1ccc(Cl)cc1Cl | -1.0 | 29.8* | x | 39.0 | 9.2* | 5.8
C[C@H](CO)N1C[C@H](C)[C@@H](CN(C)S(C)(=O)=O)Oc2c(NC(=O)Cc3ccccc3)cccc2C1=O | 0.5 | -1.5 | x | 0.2 | -0.1 | -2.5
C=CCc1cccc2cc(C(=O)Nc3ccccc3C(=O)O)c(=O)oc12 | x | 1.5 | 5.7 | x | 3.0 | 13.0
CCOC(=O)c1c(Nc2ccc(Cl)cc2)sc(/C=C2\C=Nc3ccccc32)c1O | 0.6 | 10.5 | -1.1 | 15.3 | 4.9 | 2.5
CCCN(CCC)Cc1c(C(=O)N/N=C/c2ccncc2)nnn1-c1nonc1N | 1.1 | 9.2 | -4.8 | -0.9 | -2.2 | -4.0
COc1ccc(/C=N/NC(=O)c2ccc(Cl)cc2)cc1Cn1cc(Cl)cn1 | -0.4 | 0.0 | -1.2 | -22.7 | 8.7* | 1.0
NC(=O)C1(N2CCCCC2)CCN(C(=S)Nc2ccc(F)cc2)CC1 | 0.5 | -2.3 | -2.0 | 3.2 | 8.5* | 0.7
O=C(OCC12CC3CC(CC(C3)C1)C2)c1ccc(NCc2cc(O)ccc2O)cc1 | x | 0.6 | x | x | 10.7* | 2.7
C[C@H](CO)N1C[C@H](C)[C@@H](CN(C)C(=O)Nc2ccc(C(F)(F)F)cc2)Oc2c(NC(=O)Nc3ccc(C(F)(F)F)cc3)cccc2C1=O | 25.9 | 24.1 | x | 10.4 | -1.4 | 15.5*
Cc1cc(/C=C(\C#N)c2nc3ccccc3[nH]2)c(C)n1C | -0.5 | -6.8 | 29.8 | 22.6 | 2.8 | 0.9
Nc1cc(Cl)nc(N/N=C/c2c(O)ccc3ccccc23)n1 | 15.1 | -12.9 | 13.7 | 43.2* | -2.2 | -27.2
CCn1c(SCC(=O)Nc2cc(C)on2)nc2sc3c(c2c1=O)CCCC3 | 2.2 | 0.1 | -24.2 | -1.6 | 17.1* | 4.2
O=C(COc1ccccc1)Nc1ccc(CSc2ccccc2)cc1 | -4.9 | 11.3 | x | -1.2 | 10.4* | 0.1
COc1ccc(OC)c(-n2c(=S)[nH]c3cc(C(=O)N4CCN(c5ccccc5)CC4)ccc3c2=O)c1 | 10.1 | 4.4 | 2.0 | 9.8 | -4.0 | -0.1
O=c1oc2c(O)c(O)cc3c(=O)oc4c(O)c(O)cc1c4c23 | x | -1.7 | -7.9 | 54.2* | 0.0 | -2.4
O=c1cc(-c2ccccc2)[nH]n1-c1nc2ccccc2[nH]1 | -0.6 | -2.2 | x | -0.8 | -0.2 | -0.1
CC1CC(C)CN(CC(O)COCc2ccccc2)C1 (configuration not stated) | -0.8 | 2.6 | 5.0 | -10.1 | -0.6 | -3.1
O=c1ccc(-c2ccc(S(=O)(=O)NCC3CCN(Cc4ccccc4F)CC3)s2)n[nH]1 | 0.1 | 0.6 | 10.1 | -12.7 | -0.5 | -8.5
COc1cc(NC(=O)Nc2cccc([N+](=O)[O-])c2)cc(OC)c1 | 5.4 | 8.0 | -2.8 | 22.8 | 0.3 | -9.2
N#Cc1ccc(-c2ccc(OCC(=O)NCCc3ccccc3)cc2)cc1 | 5.6 | 1.7 | 31.6 | -1.4 | 9.1* | -4.5
CCn1nc(NC(=O)COC)c2cc3cccc(C)c3nc21 | -0.5 | -8.8 | 1.1 | -0.9 | -0.4 | 5.6
c1ccc(Cn2c(-c3ccccc3)nc3nc4ccccc4nc32)cc1 | 1.6 | -0.1 | 1.8 | 2.7 | 9.3* | 2.0
COc1ccc2sc(-c3ccccc3OC)c(C#Cc3cncn3C)c2c1 | 18.2 | 11.9 | x | 13.6 | 8.6* | -0.4
O=C(NCCCN1CCOCC1)c1ccc(/C=C2\Oc3ccccc3N(Cc3ccccc3F)C2=O)cc1 | 32.0 | 3.6 | -3.4 | -76.6 | 8.9* | 3.8
COc1ccc(-c2csc(Cc3nnc(N4CCOCC4)n3-c3ccccc3)n2)cc1 | 2.6 | 15.3 | x | 50.9* | -3.0 | 5.4
SMILES | NTR1 ag | MC4R antagonist | Hep lipid drop | PREPL inhibitor | MC4R ag barr | HTR2A ag
O=C(CCN1C(=O)/C(=C/c2ccccc2)SC1=S)Nc1ccccn1 | 2.8 | 1.7 | -18.3 | 8.3 | 0.5 | -6.9
Cc1c(C(=O)Nc2cccnc2Cl)oc2ccccc12 | 11.8 | 1.3 | -2.2 | 4.7 | 10.7* | 2.4
COc1ccc(C)cc1NC(=O)C(Sc1nnc(Nc2cc(C)ccc2OC)s1)c1ccccc1 (configuration not stated) | 0.7 | 10.1 | 73.4* | 2.5 | -0.5 | -1.4
COc1cccc2cc(C(=O)NCc3ccccc3Cl)c(=O)oc12 | 3.0 | 4.4 | -0.9 | 0.5 | 1.0 | 5.4
CN(C)/C=C(\C#N)c1nc2ccccc2[nH]1 | -0.1 | 0.7 | -7.5 | 0.4 | -0.7 | 2.3
CN1CCN(C(=O)C[C@@H]2C[C@H]3c4cc(NC(=O)c5cccnc5)ccc4O[C@H]3[C@H](CO)O2)CC1 | x | -0.4 | x | x | -1.9 | 9.1
C[C@@H]1CCCCO[C@H](CN(C)S(=O)(=O)c2cccs2)[C@@H](C)CN([C@H](C)CO)C(=O)c2cc(NC(=O)C3CCCCC3)ccc2O1 | x | 18.6 | x | x | -0.3 | -2.9
O=C1C2Sc3[nH]c(=O)sc3C(c3ccccc3)C2C(=O)N1c1ccc(Cl)cc1 (configuration not stated) | 1.5 | 4.5 | x | 0.9 | -1.3 | -6.8
COc1ccccc1C(=O)COC(=O)c1c(-c2ccccc2)noc1C | 5.0 | -9.3 | x | -0.7 | 1.0 | -2.1
O=C(CSc1ccccn1)Nc1cccc(NC(=O)CSc2ccccn2)n1 | -1.0 | -1.1 | 6.8 | -13.2 | 9.1* | 3.2
COc1cc(NC(=O)CSc2nc3c(c(=O)n(C)c(=O)n3C)n2C)cc(OC)c1 | 1.1 | 9.5 | 17.8 | -4.0 | -1.6 | 1.4
CCOc1ccccc1N(C)C(=O)CCS(=O)(=O)c1ccc2c(c1)NC(=O)C(C)S2 (configuration not stated) | 0.7 | 5.5 | -17.7 | 3.9 | -0.3 | 3.3
N#Cc1c(-c2ccc(Br)cc2)cc(-c2cccnc2)nc1N | 0.6 | 7.1 | 2.6 | 6.0 | -0.8 | -3.9
Oc1ccc(/C=N/N=C/c2ccc(O)c(O)c2)cc1O | 1.6 | -0.7 | -15.6 | 13.2 | -0.8 | -5.9
C[C@@H]1CN([C@H](C)CO)C(=O)c2cc(NC(=O)Nc3cccc4ccccc34)ccc2O[C@H]1CN(C)Cc1ccc(C(F)(F)F)cc1 | 0.0 | 3.9 | x | 21.8 | 0.2 | -0.6
CC(C)c1[nH]nc2c1C(c1ccc(OC(=O)c3ccco3)cc1)C(C#N)=C(N)O2 (configuration not stated) | 2.1 | 9.9 | -7.7 | 60.1* | 0.2 | -0.4
Cc1ccc(NCc2n[nH]c(=S)n2Cc2ccccc2)cc1Cl | x | 13.9 | -9.0 | x | 3.3 | -0.6
COc1cccc(C(C(=O)NCc2ccccc2)N2CCN(c3ccccc3F)CC2)c1OC (configuration not stated) | x | x | x | x | x | -6.3
CCCCCCn1cc(C(=O)O)c(=O)c2cc(F)c(N3CCN(C)CC3)cc21 | 1.1 | 5.5 | 10.1 | 1.1 | -1.4 | 16.1*
CC(=O)Nc1cccc(NC(=O)C(=O)c2cn(CC(=O)N3CCCCC3)c3ccccc23)c1 | 0.8 | 15.2 | -7.0 | -1.1 | -0.3 | -2.6
C=C(C)COc1ccc(-c2[nH]ncc2Oc2ccccc2OC)c(O)c1 | 15.0 | 17.1 | 5.1 | 6.5 | 8.9* | 2.2
CC(C)Nc1ncnc2ccc(Br)cc12 | -0.6 | 7.1 | 20.1 | 13.0 | -2.1 | 0.9
CC1(C(=O)Nc2cccc3cccnc23)CCN1Cc1cccc2c1OCO2 (configuration not stated) | x | 4.0 | x | x | 0.8 | -0.8

Compound activity deposited in PubChem BioAssay by several laboratories.
